The source made the active and inactive calls. No cut-off for these calls is given here.
Key:
Mus musculus [1] = experiment: Reduction in glucose excursion in C57BL/6 mouse at 10 mg/kg, iv administered 30 mins before glucose challenge measured at 2 hrs postdose by oral glucose tolerance test; format: functional, C57BL6; set-up: scale not given: the % may be the effect or the level left
How it was run: (§1)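 Normal C57BL6 mice, compound given IV at 10 mg/kg. Oral glucose at 1 g/kg 30 min after dosing. Plasma glucose read by glucose meter at 0 h and at 0.5, 1, 2 and 4 h post-dose. Reported as % reduction from vehicle control at the stated time, with significance at p < 0.05 or the p-value given.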

[2] = Metabolic stability in human liver microsomes assessed as half life; format: ADME, Microsome
How it was run: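 Compound incubated at 1 μM with human liver microsomes plus selected cofactors (NADPH, UDPGA); clearance followed at 4 time points as % test compound remaining, giving half-life.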

Mus musculus [3] = experiment: Reduction in glucose excursion in C57BL/6 mouse at 50 mg/kg, po in water administered 30 mins before glucose challenge measured at 0.5 hr postdose by oral glucose tolerance test; format: functional, C57BL6; set-up: scale not given: the % may be the effect or the level left
How it was run: as §1, with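 “mice dosed by oral gavage” for “mice, compound given IV”, “50 mg/kg, with water as vehicle.” for “10 mg/kg.”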

[4] = Permeability at 5 to 10 uM at pH 4, 6.8 and 8 by PAMPA; conditions: pH 4, 6.8, 8, 10 µM
[5] = molecular target: T1, Hexokinase-4 (Homo sapiens) (UniProt P35557); experiment: Activation of His-tagged human recombinant liver glucokinase expressed in Escherichia coli BL21 (DE3) assessed as drug level required for half-maximal activation; format: single protein
T1 sequence (whole entry): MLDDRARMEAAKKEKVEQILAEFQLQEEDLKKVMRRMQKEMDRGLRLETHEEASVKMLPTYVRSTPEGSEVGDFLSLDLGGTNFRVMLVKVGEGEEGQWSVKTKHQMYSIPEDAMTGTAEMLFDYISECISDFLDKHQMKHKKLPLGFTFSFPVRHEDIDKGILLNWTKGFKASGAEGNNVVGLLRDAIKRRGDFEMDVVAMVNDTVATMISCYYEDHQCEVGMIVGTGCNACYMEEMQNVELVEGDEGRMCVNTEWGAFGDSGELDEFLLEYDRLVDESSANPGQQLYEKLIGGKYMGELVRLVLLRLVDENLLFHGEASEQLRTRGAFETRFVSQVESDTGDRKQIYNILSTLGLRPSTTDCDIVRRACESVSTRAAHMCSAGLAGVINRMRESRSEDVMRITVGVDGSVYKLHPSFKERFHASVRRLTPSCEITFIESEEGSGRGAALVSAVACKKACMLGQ
How it was run: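 Recombinant human liver GK (aa 17-466), His-tagged, expressed in E. coli BL21 Star (DE3), nickel affinity purified, tag cleaved (GPGSM left), then anion exchange and gel filtration to >95%.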

[6] = AUC (0 to 24 hrs) in C57BL/6 mouse plasma at 60 mg/kg; format: ADME, organism-based, C57BL6; set-up: time < 24 hr, dose 60 mg/kg
How it was run: (§2)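 Normal male-unspecified C57BL6 mice given a single 60 mg/kg dose; plasma, liver, pancreas and muscle sampled over 0-24 h, 3 animals with samples pooled for analysis; Cmax (μM) and AUC0-24h (μM*h) of parent drug reported.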

[7] = Cmax in C57BL/6 mouse liver at 60 mg/kg; format: ADME, organism-based, C57BL6; set-up: dose 60 mg/kg; how it was run: as §2
Mus musculus [8] = experiment: Antidiabetic activity in high fat diet-induced obese C57BL/6 type 2 diabetes mouse model assessed as improvement of insulin sensitivity at 30 to 100 mg/kg, po administered QD for 4 weeks by intravenous glucose tolerance test; format: functional, organism-based; conditions: C57BL6
How it was run: (§3)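 Male C57BL6 mice kept on high fat diet dosed orally once daily with vehicle (dH2O) or compound at 30 to 100 mg/kg. Intravenous glucose tolerance test then run; plasma glucose excursion and plasma insulin AUC (0-120 min) calculated; n = 8 mice/group, mean ± SEM, p < 0.05 vs vehicle.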

[9] = Cmax in C57BL/6 mouse muscle at 60 mg/kg; format: ADME, organism-based, C57BL6, Muscle tissue; set-up: dose 60 mg/kg; how it was run: as §2
[10] = AUC (0 to 24 hrs) in C57BL/6 mouse liver at 60 mg/kg; format: ADME, organism-based, C57BL6; set-up: time < 24 hr, dose 60 mg/kg; how it was run: as §2
Mus musculus [11] = experiment: Antidiabetic activity in po dosed high fat diet-induced obese C57BL/6 type 2 diabetes mouse model assessed as decrease in glucose excursion administered QD for 4 weeks by intravenous glucose tolerance test; format: functional, organism-based; conditions: C57BL6; how it was run: as §3
Mus musculus [12] = experiment: Antidiabetic activity in high fat diet-induced obese C57BL/6 type 2 diabetes mouse model assessed as increase in plasma insulin AUC at 100 mg/kg, po administered QD for 4 weeks by intravenous glucose tolerance test; format: functional, organism-based; set-up: dose 100 mg/kg; conditions: C57BL6; how it was run: as §3
Mus musculus [13] = experiment: Antidiabetic activity in high fat diet-induced obese C57BL/6 type 2 diabetes mouse model assessed as reduction of glucose output from liver at 30 to 100 mg/kg, po administered QD for 4 weeks by intravenous glucose tolerance test; format: functional, organism-based; conditions: C57BL6; how it was run: as §3
Mus musculus [14] = experiment: Antidiabetic activity in high fat diet-induced obese C57BL/6 type 2 diabetes mouse model assessed as improvement of glucose uptake at 30 to 100 mg/kg, po administered QD for 4 weeks by intravenous glucose tolerance test; format: functional, organism-based; conditions: C57BL6; how it was run: as §3
[15] = Cmax in C57BL/6 mouse plasma at 60 mg/kg; format: ADME, organism-based, C57BL6; set-up: dose 60 mg/kg; how it was run: as §2
Mus musculus [16] = experiment: Antidiabetic activity in high fat diet-induced obese C57BL/6 type 2 diabetes mouse model assessed as increase in plasma insulin AUC at 30 mg/kg, po administered QD for 4 weeks by intravenous glucose tolerance test; format: functional, organism-based; set-up: dose 30 mg/kg; conditions: C57BL6; how it was run: as §3
[17] = Cmax in C57BL/6 mouse pancreas at 60 mg/kg; format: ADME, organism-based, C57BL6; set-up: dose 60 mg/kg; how it was run: as §2
[18] = AUC (0 to 24 hrs) in C57BL/6 mouse muscle at 60 mg/kg; format: ADME, organism-based, C57BL6, Muscle tissue; set-up: time < 24 hr, dose 60 mg/kg; how it was run: as §2
[19] = AUC (0 to 24 hrs) in C57BL/6 mouse pancreas at 60 mg/kg; format: ADME, organism-based, C57BL6; set-up: time < 24 hr, dose 60 mg/kg; how it was run: as §2

Compound | Activity (Mus musculus [1]) [%] | half-life [2] [min] | Activity (Mus musculus [3]) [%] | logPm [4] | Activity [5] [nM] | AUC(0-t) at 24 h [6] [µM·h] | Cmax [7] [µM] | Activity (Mus musculus [8]) | Cmax [9] [µM] | AUC(0-t) at 24 h [10] [µM·h] | Activity (Mus musculus [11]) | Activity (Mus musculus [12]) | Activity (Mus musculus [13]) | Activity (Mus musculus [14]) | Cmax [15] [µM] | Activity (Mus musculus [16]) | Cmax [17] [µM] | AUC(0-t) at 24 h [18] [µM·h] | AUC(0-t) at 24 h [19] [µM·h]
COc1ccc2nc(NC(=O)C(CC3CCCC3)c3ccc(S(=O)(=O)N4CCNCC4)cc3)sc2n1.Cl (stereo not given) | 26 | < 1.5 | 22 | -4.9 | 50 |  |  |  |  |  |  |  |  |  |  |  |  |  | 
COc1ccc2nc(NC(=O)[C@H](CC3CCCC3)c3ccc(S(=O)(=O)N4CCN(C)CC4)cc3)sc2n1 |  |  |  |  | 23 | 52.4 | 44.5 | Active | 34.6 | 511 | Dose-dependent effect | inactive | Active | Active | 4.3 | inactive | 218 | 167 | 3230

Source: ChEMBL document CHEMBL1155225, “Investigation of functionally liver selective glucokinase activators for the treatment of type 2 diabetes” (J Med Chem, 2009)
